Data taken from ChEMBL document CHEMBL4400543, “Identification and Characterization of AES-135, a Hydroxamic Acid-Based HDAC Inhibitor That Prolongs Survival in an Orthotopic Mouse Model of Pancreatic Cancer” (J Med Chem, 2019).
Calls of active or inactive are those of the source.

Columns and labels:
[1] = target: Signal transducer and activator of transcription 3 (Homo sapiens) (UniProt P40763); assay: Inhibition of STAT3 phosphorylation at S727 residue in human BTSC 143EF cells at 1 to 10 uM after 24 hrs by Western blot method; format: cell-based
In short: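 BTSCs dissociated to single cells and treated with drug or DMSO. Lysed in RIPA buffer with protease inhibitors. 20 μg lysate run on SDS-PAGE and transferred to nitrocellulose. Blocked in 5% milk, primary antibody overnight at 4 °C, then HRP secondary for 1 h.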

Histone deacetylase 8 = target: T1, Histone deacetylase 8 (Homo sapiens, UniProt Q9BY41); assay: Inhibition of recombinant human HDAC8 expressed in SF9 baculoviral system using FAM-labeled acetylated peptide as substrate by EMSA
T1 sequence (Q9BY41 whole entry): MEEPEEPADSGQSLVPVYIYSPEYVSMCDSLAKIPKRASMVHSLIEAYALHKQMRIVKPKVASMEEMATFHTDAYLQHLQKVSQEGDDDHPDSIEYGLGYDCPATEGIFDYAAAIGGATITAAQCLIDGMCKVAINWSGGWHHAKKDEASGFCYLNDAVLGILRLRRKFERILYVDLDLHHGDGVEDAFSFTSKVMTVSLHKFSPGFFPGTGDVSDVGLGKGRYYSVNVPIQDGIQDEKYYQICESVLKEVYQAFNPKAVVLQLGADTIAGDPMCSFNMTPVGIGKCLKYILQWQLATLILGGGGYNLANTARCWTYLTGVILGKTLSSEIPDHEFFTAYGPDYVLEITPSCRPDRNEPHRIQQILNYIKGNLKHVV
In short: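 Full-length recombinant human enzyme from an Sf9 baculovirus system, in 100 mM HEPES pH 7.5 with 25 mM KCl, 0.1% BSA, 0.01% Triton X-100 and 1% DMSO. Final enzyme was 0.5 nM for HDAC3, 60 nM for HDAC6 and 5.0 nM for HDAC8. FAM-acetylated peptide was 1 μM. The read-out was product/(substrate+product) by microfluidic mobility shift, with inhibition set against DMSO and no-enzyme controls (quadruplicate). Compounds were tested at 12 threefold-spaced concentrations, and IC50 came from a four-parameter sigmoid fit.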

[2] = Intrinsic clearance in ICR/CD1 mouse hepatocytes assessed per million cells at 1 uM up to 120 mins by LC-MS/MS analysis; format: ADME, cell-based, Hepatocyte; details: 2 h
[3] = Stability of the compound in DMSO at 10 mM after 25 hrs in presence of reduced L-glutathione by HPLC analysis; format: physicochemical; details: 10000 µM
In short: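 A 10 mM DMSO stock was mixed with 100-fold excess reduced glutathione in HEPES buffer, pH 7.4. Samples were analysed by reversed-phase HPLC at regular intervals, with UV at 254 nm. Decay of the parent compound was followed as loss of its peak area.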

[4] = target: Histone deacetylase 4 (Homo sapiens) (UniProt P56524); assay: Inhibition of recombinant human HDAC4 expressed in SF9 baculoviral system at 10 uM using FAM-labeled acetylated peptide as substrate by EMSA relative to control
[5] = Cmax in NSG mouse at 20 mg/kg, ip administered as single dose and measured at 0.5 hrs by HPLC-MS/MS analysis; format: ADME, organism-based; set-up: dose 20 mg/kg, route intraperitoneal; details: in vivo
In short: (§1)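 NSG mice given a single 20 mg/kg IP dose in Cremophor EL/EtOH (1:1, 4% final volume)/sterile saline. Tail-vein blood at 0.5, 1, 2, 4, 8 and 24 h, n = 2. Drug quantified in serum/plasma. Half-life and clearance calculated assuming 100% bioavailability.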

[6] = Cytotoxicity against human […] cells assessed as reduction in tumor spheroid area after 72 hrs by Alamar Blue assay; format: cell-based
In short: (§2)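 3D spheroids of patient-derived PDAC cells (tomato red) alone or with CAF19 cells, plus CAF cultures. Imaging read-outs: area is the μ2 of objects above a tomato red intensity threshold; intensity is summed red or green pixel fluorescence after background removal. n = 3–5.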

[7] = target: Signal transducer and activator of transcription 5B (Homo sapiens) (UniProt P51692); assay: Inhibition of STAT5b phosphorylation at Y694 in human MV4-11 cells at 10 uM after 5 hrs by Western blot method; format: cell-based
In short: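 Run on 4–15% SDS-PAGE and transferred to PVDF. Primary antibodies 1:1000 overnight at 4 °C, HRP or fluorescent secondary 1:5000, ECL detection, β-actin loading control.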

Pa03C = assay: Cytotoxicity against human Pa03C cells assessed as reduction in tumor spheroid intensity after 72 hrs by Alamar Blue assay; format: functional, cell-based; in short: as §2
[8] = Cytotoxicity against mouse KPC monolayer cells assessed as reduction in tumor spheroid intensity after 72 hrs by Alamar Blue assay; format: functional, cell-based
In short: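 Monolayer proliferation of STR-authenticated, mycoplasma-checked patient-derived PDAC lines and mouse KPC cells. Plated at 2000 cells/well, treated 72 h, read by alamarBlue. At least triplicate, n = 3–5.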

[9] = Antitumor activity against mouse KPC cells allografted in immunocompetent C57BI/6 mouse assessed as mean survival time at 50 mg/kg, ip administered daily for 5 days per week for 1 month starting on day 7 post implantation (reference value: 29.5 days); format: functional
MDA-MB-231 = assay: Cytotoxicity against human MDA-MB-231 cells after 72 hrs by CellTiter-Blue assay; format: functional, cell-based; details: MDA-MB-231, 72 h
In short: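 MDA-MB-231 cells in DMEM with 10% FBS, 10 000 cells/well, treated after 24 h. Twofold dilutions from 50.0 μM, in triplicate, 0.5% DMSO vehicle. 72 h at 37 °C. CellTiter-Blue fluorescence read at 560/590 nm. IC50 by nonlinear regression.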

[10] = target: Polyamine deacetylase HDAC10 (Homo sapiens) (UniProt Q969S8); assay: Inhibition of recombinant human HDAC10 expressed in SF9 baculoviral system at 10 uM using FAM-labeled acetylated peptide as substrate by EMSA relative to control
In short: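 Full-length recombinant human HDACs from an Sf9 baculovirus system. Single-point screen at 10 μM by microfluidic mobility-shift assay with FAM-labeled acetylated peptide substrate. Buffer: 100 mM HEPES pH 7.5, 25 mM KCl, 0.1% BSA, 0.01% Triton X-100, 1% DMSO. % inhibition from product/(substrate + product) against no-inhibitor and no-enzyme controls.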

PC-3 = assay: Cytotoxicity against human PC3 cells at 50 uM after 72 hrs by CellTiter-Blue assay; format: functional, cell-based
[11] = Drug uptake in NSG mouse serum at 20 mg/kg, ip administered as single dose and measured at 1 hr by HPLC-MS/MS analysis; format: ADME, organism-based; details: read-out: Drug uptake; in short: as §1
[12] = Toxicity in NSG mouse at 10 to 40 mg/kg, ip assessed as induction of body weight loss administered daily for 5 days by HPLC-MS/MS analysis; format: organism-based; details: in vivo, 120 h
In short: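 NSG mice were given 10 or 40 mg/kg IP once daily for 5 days (n = 6). Blood was drawn 5 h after the last injection for compound measurement. Toxicity was judged by percentage weight loss versus vehicle-treated mice.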

[13] = Half life in NSG mouse at 20 mg/kg, ip administered as single dose by HPLC-MS/MS analysis; format: ADME, organism-based; details: in vivo; in short: as §1
[14] = Bioavailability in NSG mouse at 20 mg/kg, ip administered as single dose by HPLC-MS/MS analysis; format: ADME, organism-based; details: in vivo

Chain of Polyamine deacetylase HDAC10 (Homo sapiens) (Q969S8 whole entry): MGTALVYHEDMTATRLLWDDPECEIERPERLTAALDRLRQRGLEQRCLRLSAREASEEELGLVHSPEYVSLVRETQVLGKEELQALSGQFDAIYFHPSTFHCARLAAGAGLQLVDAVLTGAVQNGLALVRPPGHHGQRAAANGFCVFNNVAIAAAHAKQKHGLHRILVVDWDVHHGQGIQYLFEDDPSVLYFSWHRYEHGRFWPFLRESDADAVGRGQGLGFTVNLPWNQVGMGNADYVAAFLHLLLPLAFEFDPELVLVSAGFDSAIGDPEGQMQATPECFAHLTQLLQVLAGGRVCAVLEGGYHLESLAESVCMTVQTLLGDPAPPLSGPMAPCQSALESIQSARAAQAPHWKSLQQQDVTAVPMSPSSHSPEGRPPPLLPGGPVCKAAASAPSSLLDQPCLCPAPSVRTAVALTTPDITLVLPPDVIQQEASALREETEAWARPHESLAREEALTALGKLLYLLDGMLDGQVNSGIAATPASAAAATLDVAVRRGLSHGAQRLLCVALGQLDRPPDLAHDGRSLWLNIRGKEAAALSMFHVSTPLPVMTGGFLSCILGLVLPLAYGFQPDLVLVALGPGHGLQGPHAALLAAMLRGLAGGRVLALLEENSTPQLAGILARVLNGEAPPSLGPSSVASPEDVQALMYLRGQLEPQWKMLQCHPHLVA
Chain of Signal transducer and activator of transcription 5B (Homo sapiens) (P51692 whole entry): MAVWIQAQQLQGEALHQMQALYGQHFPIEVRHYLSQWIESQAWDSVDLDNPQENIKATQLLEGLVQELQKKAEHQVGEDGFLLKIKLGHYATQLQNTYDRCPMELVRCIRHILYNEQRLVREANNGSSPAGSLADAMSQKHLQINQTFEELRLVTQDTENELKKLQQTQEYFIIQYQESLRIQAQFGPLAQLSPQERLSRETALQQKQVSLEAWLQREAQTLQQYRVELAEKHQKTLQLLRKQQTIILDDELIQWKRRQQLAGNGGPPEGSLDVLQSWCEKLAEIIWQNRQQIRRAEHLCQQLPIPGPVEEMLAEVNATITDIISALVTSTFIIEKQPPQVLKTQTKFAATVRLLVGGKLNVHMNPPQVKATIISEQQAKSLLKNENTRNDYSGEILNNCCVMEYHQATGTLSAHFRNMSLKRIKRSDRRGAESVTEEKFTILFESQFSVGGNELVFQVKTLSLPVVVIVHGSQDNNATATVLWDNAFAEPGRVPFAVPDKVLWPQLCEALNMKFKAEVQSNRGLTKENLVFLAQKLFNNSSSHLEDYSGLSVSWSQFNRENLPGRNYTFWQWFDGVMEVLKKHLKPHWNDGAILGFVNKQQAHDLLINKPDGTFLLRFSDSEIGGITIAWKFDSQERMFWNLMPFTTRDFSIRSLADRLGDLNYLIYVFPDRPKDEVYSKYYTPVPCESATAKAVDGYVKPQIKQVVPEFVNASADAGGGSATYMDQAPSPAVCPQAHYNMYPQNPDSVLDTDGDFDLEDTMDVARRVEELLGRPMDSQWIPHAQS
Chain of Signal transducer and activator of transcription 3 (Homo sapiens) (P40763 whole entry): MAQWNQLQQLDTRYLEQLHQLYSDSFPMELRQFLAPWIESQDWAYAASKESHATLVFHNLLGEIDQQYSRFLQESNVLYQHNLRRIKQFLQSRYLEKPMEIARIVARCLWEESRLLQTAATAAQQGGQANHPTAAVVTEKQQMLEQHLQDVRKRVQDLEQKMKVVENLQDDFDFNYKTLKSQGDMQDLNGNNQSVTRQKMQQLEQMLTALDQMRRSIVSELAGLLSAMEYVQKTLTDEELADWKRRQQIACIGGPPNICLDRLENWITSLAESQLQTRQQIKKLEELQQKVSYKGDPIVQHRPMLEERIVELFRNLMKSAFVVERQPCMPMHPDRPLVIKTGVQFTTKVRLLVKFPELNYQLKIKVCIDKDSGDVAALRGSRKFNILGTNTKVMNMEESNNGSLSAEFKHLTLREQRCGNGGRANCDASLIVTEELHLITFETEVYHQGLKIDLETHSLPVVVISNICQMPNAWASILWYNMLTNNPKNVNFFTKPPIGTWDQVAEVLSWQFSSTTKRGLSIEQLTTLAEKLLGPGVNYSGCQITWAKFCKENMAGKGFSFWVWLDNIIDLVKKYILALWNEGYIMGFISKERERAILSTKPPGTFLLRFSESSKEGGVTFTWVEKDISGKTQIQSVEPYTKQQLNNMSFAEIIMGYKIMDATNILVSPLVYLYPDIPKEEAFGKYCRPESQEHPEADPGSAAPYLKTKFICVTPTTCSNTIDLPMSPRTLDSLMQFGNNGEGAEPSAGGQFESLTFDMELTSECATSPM
Chain of Histone deacetylase 4 (Homo sapiens) (P56524 whole entry): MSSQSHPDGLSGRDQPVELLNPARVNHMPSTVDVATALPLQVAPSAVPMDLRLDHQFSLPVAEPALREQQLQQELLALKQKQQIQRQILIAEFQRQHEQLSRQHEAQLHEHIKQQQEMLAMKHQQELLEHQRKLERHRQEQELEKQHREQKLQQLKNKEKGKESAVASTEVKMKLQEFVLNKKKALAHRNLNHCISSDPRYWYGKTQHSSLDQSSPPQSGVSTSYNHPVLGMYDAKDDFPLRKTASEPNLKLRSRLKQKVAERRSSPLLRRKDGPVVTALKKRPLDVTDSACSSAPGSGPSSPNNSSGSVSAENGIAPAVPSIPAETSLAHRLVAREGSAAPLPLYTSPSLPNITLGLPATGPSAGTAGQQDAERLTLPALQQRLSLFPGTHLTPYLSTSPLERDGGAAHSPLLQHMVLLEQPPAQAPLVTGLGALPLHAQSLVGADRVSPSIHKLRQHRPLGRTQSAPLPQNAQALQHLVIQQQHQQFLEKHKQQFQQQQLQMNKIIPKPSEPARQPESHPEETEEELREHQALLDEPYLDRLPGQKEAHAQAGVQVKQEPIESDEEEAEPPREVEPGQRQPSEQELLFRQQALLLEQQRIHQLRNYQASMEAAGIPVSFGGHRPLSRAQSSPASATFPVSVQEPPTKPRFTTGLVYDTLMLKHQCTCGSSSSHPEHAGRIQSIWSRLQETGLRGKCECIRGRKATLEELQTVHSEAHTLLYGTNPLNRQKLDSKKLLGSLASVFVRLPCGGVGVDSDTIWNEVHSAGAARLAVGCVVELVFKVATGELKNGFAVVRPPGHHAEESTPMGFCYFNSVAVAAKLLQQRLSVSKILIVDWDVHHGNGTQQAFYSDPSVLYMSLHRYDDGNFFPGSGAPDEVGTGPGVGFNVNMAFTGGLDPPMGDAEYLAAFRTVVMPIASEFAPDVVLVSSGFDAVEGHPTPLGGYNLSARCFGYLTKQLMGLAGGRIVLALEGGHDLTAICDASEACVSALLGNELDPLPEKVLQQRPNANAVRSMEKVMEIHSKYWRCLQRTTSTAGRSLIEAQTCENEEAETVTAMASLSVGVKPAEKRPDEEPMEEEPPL

Structure (SMILES): CC(C)(C)c1ccc(CN(C(=O)CN(Cc2c(F)c(F)c(F)c(F)c2F)S(=O)(=O)c2ccc(F)cc2)c2ccc(C(=O)NO)cc2)cc1
- inhibition [1]: inactive
- IC50 (Histone deacetylase 8): > 1000 nM
- CLH [2]: 36 µL/min
- Stability [3]: Stable
- inhibition [4]: 15%
- Cmax [5]: 10.7 µM
- IC50 [6]: 4700 to 7800 nM
- inhibition [7]: inactive
- IC50 (Pa03C): 1330 nM
- IC50 [8]: 1300 nM
- MST [9]: 36.5 days
- IC50 (MDA-MB-231): 2720 nM
- inhibition [10]: 70%
- Activity (PC-3): Active
- concentration at 1 h [11]: 5400 ng/mL
- Activity [12]: Non-Toxic
- half-life [13]: 5 h
- bioavailability [14]: 100%
